Test results from PMC5930004 (European journal of medicinal chemistry, 2018).
“Also recorded” adds a separate entry of the source.

Legend:
recombinant human TDP2 = molecular target: T1, recombinant human TDP2 (Homo sapiens, UniProt O95551); experiment: Recombinant TDP2 assay; assay type: biochemical; conditions: inactive, i.e. IC50 >111 μM
T1 sequence (O95551 1-362): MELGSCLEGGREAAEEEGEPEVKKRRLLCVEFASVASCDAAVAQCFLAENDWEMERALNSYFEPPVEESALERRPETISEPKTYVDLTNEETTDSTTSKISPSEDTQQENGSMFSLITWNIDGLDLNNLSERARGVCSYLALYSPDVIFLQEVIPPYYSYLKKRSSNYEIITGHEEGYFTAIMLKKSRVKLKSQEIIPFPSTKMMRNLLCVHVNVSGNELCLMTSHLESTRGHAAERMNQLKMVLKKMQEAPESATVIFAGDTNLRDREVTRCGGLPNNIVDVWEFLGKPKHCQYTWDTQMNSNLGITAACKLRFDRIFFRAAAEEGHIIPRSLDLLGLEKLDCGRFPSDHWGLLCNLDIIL

recombinant TDP1 = recombinant TDP1 (Homo sapiens, UniProt Q9NUW8); experiment: Recombinant TDP1 assay; assay type: biochemical; conditions: highest concentration tested 111 μM
Outline: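 Test compound was run as six or eight three-fold dilutions from 111 μM down to 0.46 μM or 0.051 μM against recombinant TDP1. Reactions were stopped with 1 volume of gel loading buffer (99.5% formamide, 5 mM EDTA, xylene cyanol, bromophenol blue) and resolved by 16% denaturing PAGE. Dried gels were phosphorimaged and quantified by densitometry.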

TOP1 [1] = molecular target: T2, TOP1 (Homo sapiens, UniProt P11387); experiment: TOP1-mediated relaxation assay; assay type: biochemical; conditions: 25 μM concentration
T2 sequence (P11387 1-765): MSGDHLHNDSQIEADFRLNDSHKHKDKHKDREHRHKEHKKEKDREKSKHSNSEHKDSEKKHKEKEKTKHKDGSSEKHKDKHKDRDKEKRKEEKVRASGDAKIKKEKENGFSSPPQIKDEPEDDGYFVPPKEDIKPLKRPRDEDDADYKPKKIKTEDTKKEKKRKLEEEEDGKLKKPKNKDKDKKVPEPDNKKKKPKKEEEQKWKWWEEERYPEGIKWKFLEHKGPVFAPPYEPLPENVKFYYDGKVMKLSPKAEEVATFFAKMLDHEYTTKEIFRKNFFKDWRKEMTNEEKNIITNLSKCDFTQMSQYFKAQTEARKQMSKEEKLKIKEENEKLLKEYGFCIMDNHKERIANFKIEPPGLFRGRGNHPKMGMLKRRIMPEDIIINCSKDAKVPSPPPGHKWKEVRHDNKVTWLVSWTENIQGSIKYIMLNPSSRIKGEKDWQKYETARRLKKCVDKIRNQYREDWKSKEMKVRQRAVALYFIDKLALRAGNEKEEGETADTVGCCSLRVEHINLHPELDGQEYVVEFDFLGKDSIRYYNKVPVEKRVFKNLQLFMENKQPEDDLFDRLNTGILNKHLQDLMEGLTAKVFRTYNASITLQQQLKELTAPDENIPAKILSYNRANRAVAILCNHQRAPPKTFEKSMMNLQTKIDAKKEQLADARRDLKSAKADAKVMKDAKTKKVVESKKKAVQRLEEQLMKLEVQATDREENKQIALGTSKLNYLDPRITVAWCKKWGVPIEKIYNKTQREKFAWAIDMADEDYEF

TOP1 [2] = molecular target: T2, TOP1; experiment: TOP1-mediated DNA cleavage assay; assay type: biochemical; conditions: up to 100 μM
[3] = molecular target: TOP2-DNA covalent cleavage complexes (TOP2cc) in CCRF-CEM cells (Homo sapiens, UniProt P11388); experiment: In vivo complex of enzyme; assay type: cell-based; conditions: 2 h treatment, up to 50 μM
Outline: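 CCRF-CEM cells (60 × 10^5) exposed to test compound for 2 h, then lysed with 1% Sarkosyl. DNA was isolated, and TOP2–DNA covalent complexes were detected by Western slot blot using a mouse anti-human TOP2α antibody.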

TOP2 = experiment: TOP2-mediated relaxation assay; assay type: biochemical; conditions: 25 μM concentration

recombinant TDP1, sequence (Q9NUW8 whole entry, species assumed): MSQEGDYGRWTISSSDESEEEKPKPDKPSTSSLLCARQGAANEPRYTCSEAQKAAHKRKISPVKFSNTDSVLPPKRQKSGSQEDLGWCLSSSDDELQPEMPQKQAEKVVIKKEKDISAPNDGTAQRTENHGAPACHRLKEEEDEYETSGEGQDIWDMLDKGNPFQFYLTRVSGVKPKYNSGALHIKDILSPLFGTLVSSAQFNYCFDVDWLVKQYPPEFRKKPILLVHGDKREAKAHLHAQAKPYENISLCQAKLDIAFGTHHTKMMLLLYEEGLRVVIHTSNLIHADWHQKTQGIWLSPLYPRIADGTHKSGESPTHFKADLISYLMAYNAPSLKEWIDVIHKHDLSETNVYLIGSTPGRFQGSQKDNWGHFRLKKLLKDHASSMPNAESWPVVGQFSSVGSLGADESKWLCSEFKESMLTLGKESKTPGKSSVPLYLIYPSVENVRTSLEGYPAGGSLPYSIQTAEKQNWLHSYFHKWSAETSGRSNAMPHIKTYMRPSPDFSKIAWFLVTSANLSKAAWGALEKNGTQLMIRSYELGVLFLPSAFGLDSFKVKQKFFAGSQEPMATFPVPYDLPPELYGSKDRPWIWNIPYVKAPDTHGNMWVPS
TOP2-DNA covalent cleavage complexes (TOP2cc) in CCRF-CEM cells, sequence (P11388 whole entry, one chain of several): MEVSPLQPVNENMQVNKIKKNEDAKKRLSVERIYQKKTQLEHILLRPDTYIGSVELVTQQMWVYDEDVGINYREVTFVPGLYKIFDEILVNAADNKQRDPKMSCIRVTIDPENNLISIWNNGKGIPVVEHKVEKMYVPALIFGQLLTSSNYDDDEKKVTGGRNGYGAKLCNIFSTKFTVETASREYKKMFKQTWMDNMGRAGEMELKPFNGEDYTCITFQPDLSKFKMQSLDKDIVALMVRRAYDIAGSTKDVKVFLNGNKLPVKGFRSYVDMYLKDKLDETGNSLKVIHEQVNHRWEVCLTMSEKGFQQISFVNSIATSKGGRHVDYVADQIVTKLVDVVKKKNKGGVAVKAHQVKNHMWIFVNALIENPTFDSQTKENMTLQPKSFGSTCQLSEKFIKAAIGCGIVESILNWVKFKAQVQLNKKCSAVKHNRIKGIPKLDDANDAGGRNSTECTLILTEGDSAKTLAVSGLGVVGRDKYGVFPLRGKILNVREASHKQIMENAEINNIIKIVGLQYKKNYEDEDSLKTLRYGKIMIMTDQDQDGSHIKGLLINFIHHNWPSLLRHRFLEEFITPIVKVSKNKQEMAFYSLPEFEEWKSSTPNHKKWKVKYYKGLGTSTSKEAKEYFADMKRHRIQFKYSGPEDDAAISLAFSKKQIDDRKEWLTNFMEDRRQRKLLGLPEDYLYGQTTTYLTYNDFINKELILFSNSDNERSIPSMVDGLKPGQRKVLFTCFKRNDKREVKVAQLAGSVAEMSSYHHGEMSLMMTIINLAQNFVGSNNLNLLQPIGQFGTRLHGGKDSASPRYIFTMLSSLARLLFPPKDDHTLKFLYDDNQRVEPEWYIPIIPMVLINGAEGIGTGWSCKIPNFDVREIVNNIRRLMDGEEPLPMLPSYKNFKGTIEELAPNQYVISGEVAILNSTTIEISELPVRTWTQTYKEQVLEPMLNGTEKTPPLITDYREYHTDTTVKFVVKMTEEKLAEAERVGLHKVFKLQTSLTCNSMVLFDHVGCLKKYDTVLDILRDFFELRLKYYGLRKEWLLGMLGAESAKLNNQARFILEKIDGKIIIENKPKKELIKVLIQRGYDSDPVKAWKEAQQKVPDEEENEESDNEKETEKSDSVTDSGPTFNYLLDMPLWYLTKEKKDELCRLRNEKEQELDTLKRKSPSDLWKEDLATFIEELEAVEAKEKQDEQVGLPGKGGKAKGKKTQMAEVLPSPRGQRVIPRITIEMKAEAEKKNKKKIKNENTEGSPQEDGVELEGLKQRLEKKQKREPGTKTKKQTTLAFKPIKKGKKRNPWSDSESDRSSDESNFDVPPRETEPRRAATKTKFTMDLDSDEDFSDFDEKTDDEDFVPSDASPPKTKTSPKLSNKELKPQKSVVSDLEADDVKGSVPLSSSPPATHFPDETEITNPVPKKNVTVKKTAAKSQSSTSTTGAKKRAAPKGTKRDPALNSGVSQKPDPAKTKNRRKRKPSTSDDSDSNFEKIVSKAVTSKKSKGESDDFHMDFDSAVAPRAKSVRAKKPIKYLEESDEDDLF

TDP2 inhibitory activity (in words) (recombinant human TDP2)	TDP1 inhibition (in words) (recombinant TDP1)	SMILES	TOP1 relaxing activity inhibition (in words) (TOP1 [1])	TOP2 relaxing activity inhibition (in words) (TOP2)	also measured
inactive		Cc1oc2c(c1C(=O)Oc1ccc(C(=O)c3ccccc3)cc1)C(=O)c1ncccc1C2=O [Compound 46, 4-Benzoylphenyl 2-methyl-4,9-dioxo-4,9-dihydrofuro[2,3-g]quinoline-3-carboxylate]			
inactive		Cc1oc2c(c1C(=O)Oc1ccc3ccccc3c1)C(=O)c1ncccc1C2=O [Compound 40, 2-Naphthalenyl 2-methyl-4,9-dioxo-4,9-dihydrofuro[2,3-g]quinoline-3-carboxylate]			
inactive		CCOC(=O)c1n[nH]c2c1C(=O)c1cccnc1C2=O [Compound 76, Ethyl 4,9-dioxo-4,9-dihydro-1H-pyrazolo[4,3-g]quinoline-3-carboxylate]			
inactive		Cc1oc2c(c1C(=O)Oc1ccc3c(c1)OCO3)C(=O)c1ncccc1C2=O [Compound 49, Benzo[d][1,3]dioxol-5-yl 2-methyl-4,9-dioxo-4,9-dihydrofuro[2,3-g]quinoline-3-carboxylate]			
inactive		CCOC(=O)c1c(C)[nH]c2c1C(=O)c1cccnc1C2=O [Compound 70, ethyl 2-methyl-4,9-dioxo-4,9-dihydro-1H-pyrrolo[3,2-g]quinoline-3-carboxylate]			
	no activity	CCOC(=O)c1noc2c1C(=O)c1cccnc1C2=O [Compound 74, Ethyl 4,9-dioxo-4,9-dihydroisoxazolo[4,5-g]quinoline-3-carboxylate]	do not have inhibitory potency; also recorded: no activity	do not have inhibitory potency; also recorded: no activity	TOP1-mediated DNA cleavage, formation of covalent TOP1-DNA complex (in words) (TOP1 [2]): do not have inhibitory potency; Induction of TOP2cc formation (ICE assay, in words) [3]: unable to induce the formation of TOP2cc
	did not inhibit	CCOC(=O)c1c(C)oc2c1C(=O)c1ncccc1C2=O [Compound 1, Ethyl 2-methyl-4,9-dioxo-4,9-dihydrofuro[2,3-g]quinoline-3-carboxylate]	did not inhibit	did not inhibit	
	no activity	CCOC(=O)c1noc2c1C(=O)c1ncccc1C2=O [Compound 73, Ethyl 4,9-dioxo-4,9-dihydroisoxazolo[5,4-g]quinoline-3-carboxylate]	do not have inhibitory potency; also recorded: no activity	do not have inhibitory potency; also recorded: no activity	TOP1-mediated DNA cleavage, formation of covalent TOP1-DNA complex (in words) (TOP1 [2]): do not have inhibitory potency
inactive		CCOC(=O)c1c2c(n(C)c1C)C(=O)c1ncccc1C2=O [Compound 72, ethyl 1,2-dimethyl-4,9-dioxo-4,9-dihydro-1H-pyrrolo[3,2-g]quinoline-3-carboxylate]			
inactive		CCOC(=O)c1n[nH]c2c1C(=O)c1ncccc1C2=O [Compound 75, Ethyl 4,9-dioxo-4,9-dihydro-1H-pyrazolo[3,4-g]quinoline-3-carboxylate]			
